Assay results published in ChEMBL document CHEMBL3414424, “Fluoroalkane thioheterocyclic derivatives and their antitumor activity” (Eur J Med Chem, 2015).
Activity calls are given as the source filed them. The calls are words filed in the database; no cut-off is given here.

Key:
MCF7 [1] = test: Cytotoxicity against human MCF7 cells after 48 hrs by MTT assay; type: functional, cell-based; conditions: MCF7, 48 h
Procedure, shortened: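 MCF-7 cells were grown overnight, then treated continuously for 48 h with compounds in DMEM containing 10% FBS. After two PBS washes, cells got 0.5 mg/ml MTT in serum-free DMEM for 4 h. Formazan was solubilized in DMSO and OD read at 570 nm.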

[2] = Cytotoxicity against human SH-SY5Y cells after 48 hrs by MTT assay; type: functional, cell-based
Procedure, shortened: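 SH-SY5Y, after overnight growth, were exposed continuously to compounds for 48 h in DMEM with 10% FBS. Then PBS washes, 4 h with 0.5 mg/ml MTT in serum-free DMEM, DMSO solubilization of formazan, and OD at 570 nm.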

HepG2 [3] = test: Cytotoxicity against human HepG2 cells after 48 hrs by MTT assay; type: functional, cell-based; conditions: HepG2, 48 h
Procedure, shortened: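 HepG2 kept in MEM with 10% FBS and 1% penicillin/streptomycin at 37 °C, 5% CO2. After overnight growth, cells were exposed continuously to compounds for 48 h in MEM with 10% FBS. They were then PBS-washed and given 0.5 mg/ml MTT in serum-free DMEM for 4 h. Formazan was dissolved in DMSO and read at 570 nm.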

MCF7 [4] = test: Cytotoxicity against human MCF7 cells at 1 uM after 48 hrs by MTT assay; type: functional, cell-based
Procedure, shortened: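 Percent proliferation inhibition of MCF-7 at a single concentration, taken from a dose-response series. Cells were plated overnight, then compound-treated for 48 h in DMEM + 10% FBS. They were washed with PBS and incubated 4 h with 0.5 mg/ml MTT in serum-free DMEM. Formazan was dissolved in DMSO and read at 570 nm.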

[5] = Cytotoxicity against human SH-SY5Y cells at 1 uM after 48 hrs by MTT assay; type: functional
Procedure, shortened: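 SH-SY5Y cells were grown overnight and treated for 48 h at the stated concentration in DMEM/10% FBS, as part of a dose-response series. After PBS washes, cells were incubated 4 h with 0.5 mg/ml MTT in serum-free DMEM. Formazan was dissolved in DMSO and read at 570 nm to give inhibition rate.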

HepG2 [6] = test: Cytotoxicity against human HepG2 cells at 1 uM after 48 hrs by MTT assay; type: functional, cell-based
Procedure, shortened: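 After overnight plating, HepG2 cells (maintained in MEM/10% FBS/1% pen-strep, 37 °C, 5% CO2) were treated at a fixed compound concentration for 48 h in MEM plus 10% FBS. MTT was 0.5 mg/ml in serum-free DMEM for 4 h after PBS washes, with formazan taken up in DMSO. Absorbance at 570 nm gave percent proliferation inhibition, part of a dose-response series.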

Row | SMILES | IC50 (MCF7 [1]) [µM] | IC50 [2] [µM] | IC50 (HepG2 [3]) [µM] | inhibition (MCF7 [4]) | inhibition at 1 µM [5] [%] | inhibition (HepG2 [6])
1 | O=S(=O)(CCC(F)(Cl)C(F)(F)Cl)c1nc2ccc(Cl)cc2s1 (stereo not drawn) | 8.4 | 6 | 6.1 |  |  | 
2 | FC(F)=C(F)CCSc1ncc(-c2ccncc2)s1 | > 120 | > 120 | > 120 |  |  | 
3 | O=S(=O)(CCC(F)=C(F)F)c1nccs1 | > 120 | > 120 | > 120 |  |  | 
4 | FC(F)=C(F)CCSc1nccs1 | > 120 | > 120 | > 120 |  |  | 
5 | FC(F)=C(F)CCSc1nc2ccccc2s1 | > 120 | > 120 | > 120 |  |  | 
6 | [O-][S+](CCC(F)=C(F)F)c1nccs1 (stereo not drawn) | > 120 | > 120 | > 120 |  |  | 
7 | c1ccc2sc(SNC3CCCCC3)nc2c1 | 89.2 | > 120 | 55 |  |  | 
8 | O=S(=O)(CCC(F)(Cl)C(F)(F)Cl)c1nc2ccccc2s1 (stereo not drawn) | 10.1 | 4.5 | 4.5 |  |  | 
9 | N#CC(C#N)=Cc1nccs1 | > 120 | > 120 | > 120 |  |  | 
10 | FC(F)=C(F)CCSc1nc2ccccc2[nH]1 | > 120 | > 120 | > 120 |  |  | 
11 | [O-][S+](CCC(F)(Cl)C(F)(F)Cl)c1nc2ccc(Cl)cc2s1 (stereo not drawn) | 12.2 | 2.1 | 6.9 | inactive | 50 | inactive
12 | [O-][S+](CCC(F)=C(F)F)c1ncc(-c2ccncc2)s1 (stereo not drawn) | > 120 | > 120 | > 120 |  |  | 
13 | Cn1c(SCCC(F)=C(F)F)nc(-c2ccncc2)cc1=O | > 120 | > 120 | > 120 |  |  | 
14 | FC(F)(Cl)C(F)(Cl)CCSc1nc2ccc(Cl)cc2s1 (stereo not drawn) | > 120 | > 120 | > 120 |  |  | 
15 | FC(F)=C(F)CCSc1nc2ccc(OC(F)F)cc2[nH]1 | > 120 | > 120 | > 120 |  |  | 
16 | O=S(=O)(CCC(F)=C(F)F)c1ncc(-c2ccncc2)s1 | > 120 | > 120 | > 120 |  |  | 
17 | FC(F)=C(F)CCSc1ccccn1 | > 120 | > 120 | > 120 |  |  | 
18 | N#CC(C#N)(CCC(F)=C(F)F)Cc1nccs1 | > 120 | > 120 | > 120 |  |  | 
19 | FC(F)=C(F)CCSc1ncc(Cl)s1 | > 120 | > 120 | > 120 |  |  | 
20 | [O-][S+](CCC(F)=C(F)F)c1nc2ccccc2s1 (stereo not drawn) | 8.6 | 7 | 4.7 |  |  | 
